# Assay outcomes as filed in PubChem.
# This is a sample that favours compounds with a hit; in the whole collection about 6% have one here.
# HUVEC inhibit: human endothelial cell proliferation inhibition; HUVEC proliferation, CellTiter-Glo luminescence, 72 h; active compounds read low; actives 1.1% (n = 86,000); AID 648; viability, % at 10 µM (by protocol);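 active = viability at or below 30%; inactive = viability above 30%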;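 note: 100% = median luminescence of DMSO-only cell control wells on each plate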
# Jurkat tox 60K: reduces viability or proliferation of Jurkat cells. inhibition, % at 4 µM. Jurkat E6.1 viability, ATP luminescence, 48 h. actives 1.2% (n = 56,000). AID 463;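 active = inhibition above the mean inhibition of all tested compounds plus 3 SD, cut at about 28% in these data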
# Fibroblast inh: blocks proliferation of human lung fibroblasts; LL 47 human lung fibroblast viability, ATP luminescence; active compounds read low; viability, % at 10 µM; actives 1.1% (n = 85,000);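 active = viability at or below 50% in the single dose screen; inactive = viability above 50%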;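 note: compound exposure lasted 72 h before the ATP readout; 100% = median luminescence of untreated cell-only wells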
#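 Benchmarks: Cell-only wells, no compound | Test system: LL 47 human lung fibroblasts, passage 12 or lower | Input: 1,150 cells/well | Measured by: CellTiter-Glo luminescence measuring cellular ATP | Medium: IMEM, 15% FBS supplement | Schedule: Overnight attachment after seeding, then 72 h compound exposure at 37 °C | Doses: Compound addition at 0.1% DMSO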
# H69AR growth 86K: growth inhibitors of human H69AR lung tumor cells. H69AR lung tumor viability, ATP luminescence, 72 h; active compounds read low. actives 6% (n = 85,000). viability, % at 10 µM;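 active = viability at or below 40%; inactive = viability above 40%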;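 note: multidrug resistant small cell line overexpressing MRP-1 efflux transporter; 100% = mean luminescence of untreated control wells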
# PTK2B oligo ant: antagonists of human Pyk2 oligomerization. Q14289. z-score (the deposit names both 25 µM and 10 µM). actives 0.83% (n = 99,000). Q293 cells, Pyk2 FERM NanoBiT luminescence; active compounds read low. AID 1347419;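 active = Z-score of -3 or lower, scaled per plate to the spread of control and sample wells; inactive = z-score above -3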;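 note: negative z-score means lost luminescence so less FERM oligomerization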
# Target sequence (Q14289 whole entry, looked up): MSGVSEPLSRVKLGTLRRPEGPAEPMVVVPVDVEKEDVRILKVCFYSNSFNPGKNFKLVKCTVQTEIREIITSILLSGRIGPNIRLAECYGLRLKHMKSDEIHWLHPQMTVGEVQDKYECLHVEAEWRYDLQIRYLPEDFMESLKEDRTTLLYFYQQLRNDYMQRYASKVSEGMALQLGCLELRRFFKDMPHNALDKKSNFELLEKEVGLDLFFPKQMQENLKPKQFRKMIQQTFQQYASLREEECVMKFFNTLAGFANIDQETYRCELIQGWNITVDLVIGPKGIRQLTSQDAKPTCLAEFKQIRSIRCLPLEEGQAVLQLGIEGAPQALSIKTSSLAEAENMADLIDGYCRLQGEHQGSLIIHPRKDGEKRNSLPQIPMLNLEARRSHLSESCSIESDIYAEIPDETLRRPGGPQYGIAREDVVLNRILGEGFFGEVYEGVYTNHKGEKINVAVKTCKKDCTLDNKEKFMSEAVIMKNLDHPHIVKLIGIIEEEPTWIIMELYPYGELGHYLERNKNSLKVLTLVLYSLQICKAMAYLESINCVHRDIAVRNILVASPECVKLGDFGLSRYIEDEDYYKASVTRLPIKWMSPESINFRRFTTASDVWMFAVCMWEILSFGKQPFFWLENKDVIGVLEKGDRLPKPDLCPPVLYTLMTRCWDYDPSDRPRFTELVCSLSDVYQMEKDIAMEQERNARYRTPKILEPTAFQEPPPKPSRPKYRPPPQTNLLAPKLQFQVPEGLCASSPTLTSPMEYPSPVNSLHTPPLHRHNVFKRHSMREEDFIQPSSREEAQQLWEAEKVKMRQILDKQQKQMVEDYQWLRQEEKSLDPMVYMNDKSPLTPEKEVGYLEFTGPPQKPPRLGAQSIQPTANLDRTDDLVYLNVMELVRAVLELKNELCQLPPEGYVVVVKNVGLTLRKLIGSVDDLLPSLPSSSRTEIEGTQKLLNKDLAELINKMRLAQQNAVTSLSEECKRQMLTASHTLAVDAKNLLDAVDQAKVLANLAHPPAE
# cytoskel mod: modifiers of cytoskeleton assembly; AID 836; inhibition, % at 2 µM; HUVEC TNFa F-actin phalloidin imaging, high content; actives 0.18% (n = 91,000);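 active = inhibition above the batch mean plus 3 SD and confirmed as a hit by visual image inspection, cut at about 30% in these data, passing the limit was not always enough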
# Active calls of the source: *; x = no result given.
SMILES,HUVEC inhibit,Jurkat tox 60K,Fibroblast inh,H69AR growth 86K,PTK2B oligo ant,cytoskel mod
Cc1ccccc1Cn1nnc2c1C(=O)c1ccccc1C2=O,2.1*,x,32*,12*,-0.83,4
CCCCN(CC)c1nc(-c2ccncc2)nc2ccccc12,56,x,79,20*,-1.9,0
CCOC(=O)c1cnc(SC)nc1Sc1cc(Cl)ccc1Cl,100,x,88,62,-1.3,x
c1ccc(-c2nc(N3CCCCCC3)c3ccccc3n2)nc1,58,72*,37*,7.6*,-0.42,-14
CC1CCCCC1NC(=O)CSc1nc2ccccc2c(=O)n1Cc1ccco1 (centres undefined),95,13,87,44,0.07,x
CCOC(=O)c1sc(NC(=O)c2c(C)nn(Cc3ccccc3)c2C)cc1C,60,1,94,13*,-1.7,-13
N#Cc1c(SCC(=O)Nc2nccs2)nc2c(c1-c1ccco1)CCCC2,98,-1,98,23*,-0.51,29
CSc1nnc2c3cc(C)ccc3n(Cc3ccccc3)c2n1,95,-4,94,63,-0.52,x
CCOC(=O)C1=C(C)Nc2nc(SCC)[nH]c(=O)c2C1c1ccncc1 (centres undefined),x,x,x,x,-0.6,18
Oc1ccc(COCc2ccccc2)c2cccnc12,49,68*,14*,1.6*,-0.28,-33
CN(c1ccccc1)c1nc(N2CCCC2)nc(-n2ccnc2)n1,90,12,73,40*,-1.1,x
CCn1c(SCC(=O)N2CCN(c3ccc(Cl)cc3)CC2)nc2ccccc2c1=O,105,-4,102,92,0.35,-5
CCCn1c(=O)c2ccccc2n2c(SCc3nc4ccccc4s3)nnc12,85,0,x,31*,-1.2,-2
COc1ccc(C2c3c(-c4ccccc4O)n[nH]c3C(=O)N2CCc2ccc(OC)c(OC)c2)cc1 (centres undefined),78,4,90,68,-3.5*,9
CC(C)c1cc(C(=O)Nc2cc(Cl)ccc2O)no1,112,54*,99,72,-1.9,-65
CC1CCCN(C(=O)c2ccc(S(=O)(=O)N3CCC(c4nc5ccccc5s4)CC3)cc2)C1 (centres undefined),89,x,88,32*,-0.43,10
COC(=O)C1=C(N)Oc2cc(C)n(CC3CCCO3)c(=O)c2C1c1ccc(Cl)cc1 (centres undefined),96,0,103,97,-2.1,-22
Cc1ccc2oc(=O)c3cnn(CC(=O)N(CCC(C)C)Cc4ccco4)c3c2c1,71,1,97,38*,x,0
O=C(CSc1ncnc2c1oc1ccccc12)Nc1cccc(C(F)(F)F)c1,45,7,95,17*,x,-2
COc1ccc(NC(=O)c2ccc(C(=O)c3cc(OC)ccc3OC)cc2)cc1,x,x,x,x,0.37,24
COc1ccc(-c2csc(N(CC3CCCO3)C(=O)c3cccs3)n2)cc1 (centres undefined),100,1,99,76,0.42,-3
O=C(Cn1c(C(=O)N2CCN(C3CCCCC3)CC2)cc2sccc21)c1ccccc1,100,6,92,69,-2.1,-46
CCCn1c(=O)c2ccccc2n2c(SCCOc3ccccc3)nnc12,91,-10,96,100,0.59,x
Cc1ccc(C(=O)n2c3ccccc3c3ccccc32)cc1,53,x,46*,18*,-0.18,x
COc1ccc(Cn2nnnc2C(c2ccccc2OC)N2CCC(C(N)=O)CC2)cc1 (centres undefined),107,-5,x,64,-0.43,-3
SMILES,HUVEC inhibit,Jurkat tox 60K,Fibroblast inh,H69AR growth 86K,PTK2B oligo ant,cytoskel mod
CC(C)c1nc2sc3c(SCC(=O)NCc4ccco4)ncnc3c2c2c1CCC2,55,x,94,40,0.32,x
Cc1nn(C)cc1/C=N\NC(=O)c1ccc2c(c1)c(C)c(C)n2Cc1ccccc1,x,x,x,x,-1,-8
O=S(=O)(Nc1ncnc2c1oc1ccccc12)c1ccc(Cl)s1,91,-3,91,98,-2.5,x
Cc1cc(Nc2ccccc2)nn1C(=O)c1ccc(Br)cc1,69,x,97,29*,-0.03,x
CCOC(=O)c1c(C)sc2c1N(C(=O)CCl)c1cc(Cl)ccc1S2,17*,x,2.6*,0.7*,0.14,28
CCSc1nnnn1-c1ccccc1,91,x,100,99,-0.21,0
Cc1ccc(-c2cccc(NC(=O)C3C4C=CC(C4)C3C(=O)O)c2)o1 (centres undefined),x,x,x,x,0.87,-34
COc1ccc(Nc2nc(N)nc(CN3CCC(Cc4ccccc4)CC3)n2)cc1,36,9,65,102,x,x
CC(=O)Oc1cccc(/C=c2\sc3nc(-c4ccco4)nn3c2=O)c1,73,-7,93,11*,1.3,-12
CNC(=S)N/N=C1\C(=O)c2cccc3cccc1c23,39,x,46*,13*,-1.4,11
CC(=O)N1CCn2c3ccc(C)cc3c3cccc1c32,54,x,88,82,1.1,11
Cc1c(C(=O)N2CCCc3ccccc32)oc2ccc(S(=O)(=O)N3CCOCC3)cc12,95,-2,62,59,-1.9,-19
CCC1(C)Cc2c(sc3c2c2ncnn2c2nnc(SCC(=O)NCc4ccco4)n32)CO1 (centres undefined),78,x,96,37*,0.85,x
O=C1CC(c2ccsc2)c2cc3c(cc2N1)OCCO3 (centres undefined),92,4,92,27*,x,x
CCOC(=O)Cc1nnc(Nc2cccc(O)c2)c2ccccc12,96,x,114,95,-0.03,-12
CCc1ccc2[nH]c(=O)c(CN(CCCN3CCOCC3)C(=O)Nc3cccc(Cl)c3)cc2c1,15*,4,61,29*,-0.56,-33
CCC12CCCN3CCC4(C(=C(C(=O)OC)C1)Nc1ccccc14)C32 (centres undefined),86,1,87,78,0.3,11
CCC(C)NC(=O)c1c(N)n(/N=C/c2ccccn2)c2nc3ccccc3nc12 (centres undefined),12*,-1,99,11*,0.64,-20
CCCc1cc(C(=O)Nc2cc(Br)ccc2O)no1,97,46*,97,52,x,x
COc1cc(OC)cc(C(=O)N2CCC(N3CCCCCC3)CC2)c1,94,x,100,99,0.19,-3
CC(=O)Nc1nnc(-c2ccc3c(c2)CCCC3)o1,100,0,95,76,x,11
c1cc2c(cc1C1CCCCC1)c1c3n2CCCNC3CCC1 (centres undefined),2.7*,x,2.6*,1.3*,-0.43,0
O=C(c1ccc(O)cc1)c1ccc(Cl)cc1,x,x,x,x,0.21,12
Cc1[nH]nc2ncc(C(=O)c3ccccc3O)cc12,84,x,95,88,-1.7,20
O=C(COc1ccccc1Cl)N1CCN(c2ccc([N+](=O)[O-])c(N3CCOCC3)c2)CC1,x,x,x,x,-1.4,1
COCc1cc(CN2CCCC2)c(O)c2ncccc12,73,43*,3.3*,23*,0.98,-16
O=C(COc1ccc(-c2ccccc2)cc1)N1CCN(S(=O)(=O)Cc2ccccc2)CC1,49,x,52,26*,-1,-4
